Measured values from ChEMBL document CHEMBL1151461, “Madurahydroxylactone derivatives as dual inhibitors of human immunodeficiency virus type 1 integrase and RNase H” (Antimicrob Agents Chemother, 2008).
pIC50: −log10 of the molar value.

Experiments:
[1] = Inhibition of HIV1 RNase H by FRET high-throughput assay; set-up: species or system Human immunodeficiency virus 1
In short: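 3′-fluorescein/5′-DABCYL RNA/DNA hybrid (0.16 nM) preincubated with compound; reaction started with 7.5 nM HIV-1 RNase H, 30 min at room temperature, EDTA quench, fluorescence intensity read. IC50 as mean ± SD of ≥3 independent experiments, or single experiment where footnoted.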

[2] = target: Human immunodeficiency virus type 1 integrase (Human immunodeficiency virus 1, UniProt Q7ZJM1); test: Inhibition of HIV1 recombinant integrase by electrochemiluminescent-based high-throughput strand transfer assay
In short: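 Biotinylated, 3′-end-preprocessed donor DNA incubated 30 min at 37°C with 250 nM recombinant integrase; compound added, strand transfer started with ruthenium-labeled duplex target DNA, 60 min at 37°C; electrochemiluminescence read. IC50 as mean ± SD of ≥3 independent experiments, or single experiment where footnoted.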

[3] = test system: Human immunodeficiency virus 1; test: Selectivity, ratio of IC50 for HIV1 recombinant integrase to IC50 for HIV1 RNase H
[4] = target: Human immunodeficiency virus type 1 integrase (Human immunodeficiency virus 1) (UniProt Q7ZJM1); test: Selectivity for inhibition of HIV1 recombinant integrase strand transfer activity over 3'-end processing
[5] = test system: Human immunodeficiency virus 1; test: Selectivity, ratio of IC50 for HIV1 RNase H to IC50 for HIV1 recombinant integrase
In short: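 Ratio of the IC50s from two assays run on the same compounds. Integrase: a biotinylated 3′-preprocessed donor DNA was preincubated 30 min at 37°C with 250 nM recombinant HIV-1 integrase. Compound was then added, ruthenium-labelled target DNA started strand transfer, 60 min at 37°C, electrochemiluminescent read-out. RNase H: 0.16 nM 3′-fluorescein/5′-DABCYL RNA/DNA hybrid with 7.5 nM enzyme, 30 min at room temperature, EDTA quench, FRET fluorescence.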

Chain of Human immunodeficiency virus type 1 integrase (Q7ZJM1 whole entry): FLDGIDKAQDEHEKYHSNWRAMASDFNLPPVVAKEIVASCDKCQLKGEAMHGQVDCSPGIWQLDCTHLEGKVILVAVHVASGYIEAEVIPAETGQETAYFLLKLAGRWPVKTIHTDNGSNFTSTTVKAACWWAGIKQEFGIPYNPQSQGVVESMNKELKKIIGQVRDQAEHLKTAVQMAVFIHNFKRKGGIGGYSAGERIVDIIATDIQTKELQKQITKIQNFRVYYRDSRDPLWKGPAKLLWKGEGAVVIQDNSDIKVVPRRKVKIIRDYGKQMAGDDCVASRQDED
Chain of Human immunodeficiency virus type 1 integrase (Human immunodeficiency virus 1) (Q7ZJM1 as listed by the source): as the sequence (Q7ZJM1 whole entry) above

| Structure (SMILES) | pIC50 [1] | pIC50 [2] | Ratio IC50 [3] | fold change (FC) [4] | Ratio IC50 [5] |
| --- | --- | --- | --- | --- | --- |
| CCOC(=O)Cn1ncc2cc3c(c(O)c2c1=O)-c1c(O)c2c(c(OC)c1CC3)C(=O)c1c(cc(O)c(C)c1O)C2=O | 5.68 | 5.57 |  |  |  |
| CO/N=C/c1cc2c(c(O)c1C(=O)O)-c1c(O)c3c(c(OC)c1CC2)C(=O)c1c(cc(O)c(C)c1O)C3=O | 5.00 | 4.90 |  |  |  |
| COc1c2c(c(O)c3c1C(=O)c1c(cc(O)c(C)c1O)C3=O)-c1c(cc(/C=N/Nc3ccc([N+](=O)[O-])cc3)c(C(=O)O)c1O)CC2 | 4.85 | 5.66 |  |  |  |
| COc1c2c(c(O)c3c1C(=O)c1c(cc(O)c(C)c1O)C3=O)-c1c(cc(/C=N/C34CC5CC(CC(C5)C3)C4)c(C(=O)O)c1O)CC2 | 5.03 | 4.43 |  |  |  |
| COc1c2c(c(O)c3c1C(=O)c1c(cc(O)c(C)c1O)C3=O)-c1c(cc3cnn(-c4ccc(C(=O)O)cc4)c(=O)c3c1O)CC2 | 5.04 | 5.46 |  |  |  |
| COc1c2c(c(O)c3c1C(=O)c1c(cc(O)c(C)c1O)C3=O)-c1c(cc3cnn(CC(=O)O)c(=O)c3c1O)CC2 | 4.99 | 5.34 |  |  |  |
| COc1c2c(c(O)c3c1C(=O)c1c(cc(O)c(C)c1O)C3=O)-c1c(cc3c(c1O)C(=O)N1CCCNC31)CC2 (centres undefined) | 5.15 | 4.25 |  |  |  |
| COc1c2c(c(OC(C)=O)c3c1C(=O)c1c(cc(OC(C)=O)c(C)c1OC(C)=O)C3=O)-c1c(cc3cnn(-c4ccccc4)c(=O)c3c1OC(C)=O)CC2 | 5.50 | < 3.48 | 100 |  |  |
| COc1c2c(c(O)c3c1C(=O)c1c(cc(O)c(C)c1O)C3=O)-c1c(cc(/C=N/NC(=N)N)c(C(=O)O)c1O)CC2 | 5.25 | 5.50 |  |  |  |
| COc1c2c(c(O)c3c1C(=O)c1c(cc(O)c(C)c1O)C3=O)-c1c(cc(/C=N/NS(=O)(=O)c3ccc(C)cc3)c(C(=O)O)c1O)CC2 | 5.23 | 4.66 |  |  |  |
| COc1c2c(c(O)c3c1C(=O)c1c(cc(O)c(C)c1O)C3=O)-c1c(cc3cnn(CCOC(C)=O)c(=O)c3c1O)CC2 | 5.06 | 5.20 |  |  |  |
| COc1c2c(c(O)c3c1C(=O)c1c(cc(O)c(C)c1O)C3=O)-c1c(cc(/C=N/NC(=O)c3ccccc3O)c(C(=O)O)c1O)CC2 | 5.45 | 5.22 |  |  |  |
| COc1c2c(c(O)c3c1C(=O)c1c(cc(O)c(C)c1O)C3=O)-c1c(cc3cnn(-c4ccccc4)c(=O)c3c1O)CC2 | 5.59 | 6.39 |  | 20 | 100 |
| COc1c2c(c(O)c3c1C(=O)c1c(cc(O)c(C)c1O)C3=O)-c1c(cc3c(c1O)C(=O)N(N(C)C)C3O)CC2 (centres undefined) | 5.16 | 5.11 |  |  |  |
| COc1c2c(c(O)c3c1C(=O)c1c(cc(O)c(C)c1O)C3=O)-c1c(cc3cnn(C(=N)N)c(=O)c3c1O)CC2 | 5.28 | 5.52 |  |  |  |
| COc1c2c(c(O)c3c1C(=O)c1c(cc(O)c(C)c1O)C3=O)-c1c(cc3cn[nH]c(=O)c3c1O)CC2 | 5.39 | 5.39 |  |  |  |
| COc1c2c(c(O)c3c1C(=O)c1c(cc(O)c(C)c1O)C3=O)-c1c(cc3c(c1O)C(=O)N1c4ccccc4CNC31)CC2 (centres undefined) | 6.11 | 3.97 | 100 |  |  |
| COc1c2c(c(O)c3c1C(=O)c1c(cc(O)c(C)c1O)C3=O)-c1c(cc(C3NCc4ccccc4N3)c(C(=O)O)c1O)CC2 (centres undefined) | 5.23 | 4.40 |  |  |  |
| COc1c2c(c(O)c3c1C(=O)c1c(cc(O)c(C)c1O)C3=O)-c1c(cc3c(c1O)C(=O)N1c4ccccc4SC31)CC2 (centres undefined) | 6.51 | 4.02 | 10 |  | 100 |
| COc1c2c(c(OCc3ccccc3)c3c1C(=O)c1c(cc(OCc4ccccc4)c(C)c1OCc1ccccc1)C3=O)-c1c(cc3cnn(CC(=O)O)c(=O)c3c1OCc1ccccc1)CC2 | 4.65 | 3.97 |  |  |  |
| CCCn1ncc2cc3c(c(O)c2c1=O)-c1c(O)c2c(c(OC)c1CC3)C(=O)c1c(cc(O)c(C)c1O)C2=O | 5.05 | 5.20 |  |  |  |
| COc1c2c(c(O)c3c1C(=O)c1c(cc(O)c(C)c1O)C3=O)-c1c(cc(/C=N/NC(C)(C)C)c(C(=O)O)c1O)CC2 | 6.16 | 3.91 | > 100 |  |  |
| COc1c2c(c(O)c3c1C(=O)c1c(cc(O)c(C)c1O)C3=O)-c1c(cc3c(c1O)C(=O)N1C(C(=O)O)CSC31)CC2 (centres undefined) | 4.80 | 4.70 |  |  |  |
| CCCn1ncc2cc3c(c(O)c2c1=O)-c1c(O)c2c(c(OC)c1CC3)C(=O)c1c(cc(OC(=O)OC)c(C)c1OC(C)=O)C2=O | 5.05 | < 3.48 |  |  |  |
| COc1c2c(c(O)c3c1C(=O)c1c(cc(O)c(C)c1O)C3=O)-c1c(cc(C(=O)O)c(C(=O)O)c1O)CC2 | 5.46 | 4.88 |  |  |  |
| COC(=O)Oc1cc2c(c(O)c1C)C(=O)c1c(OC)c3c(c(O)c1C2=O)-c1c(cc2cnn(-c4ccccc4)c(=O)c2c1O)CC3 | 5.84 | 3.70 | 100 |  |  |
| CCCn1ncc2cc3c(c(OC(C)=O)c2c1=O)-c1c(c(OC)c2c(c1OC(C)=O)C(=O)c1cc(OC(C)=O)c(C)c(OC(C)=O)c1C2=O)CC3 | 4.98 | < 3.48 |  |  |  |
| COc1c2c(c(O)c3c1C(=O)c1c(cc(O)c(C)c1O)C3=O)-c1c(cc(/C=N/NC(=O)c3ccccc3)c(C(=O)O)c1O)CC2 | 5.51 | 4.84 |  |  |  |
